The source made the active and inactive calls. No cut-off for these calls is given here.
What was measured:
A-375 [1] = assay: Cell cycle arrest in human A375 cells by assessed as increase in accumulation at subG1 phase […] by flow cytometry; format: functional, cell-based
HCT-116 = assay: Growth inhibition of human HCT116 cells; format: functional
Malme-3M = assay: Growth inhibition of human MALME-3M cells; format: functional
MDA-MB-231 = assay: Growth inhibition of human MDA-MB-231 cells; format: functional
SK-MEL-2 = assay: Growth inhibition of human SK-MEL-2 cells; format: functional
MDA-MB-468 = assay: Growth inhibition of human MDA-MB-468 cells; format: functional
[2] = Cytotoxicity against human fibroblasts after 48 hrs by SRB assay; format: cell-based; settings: Fibroblast
Procedure, shortened: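 Melanoma lines and control fibroblasts grown at 37 °C, 5% CO2, then exposed to a wide concentration range for 48 h in round-bottom 96-well plates. Fixed with 10% TCA, stained with SRB, protein read at 560 nm. IC50 (50% growth inhibition versus untreated) obtained by nonlinear regression.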

A-375 [3] = assay: Inhibition of human A375 cells colony formation at 2 uM after 7 days by colony-formation assay; format: functional, cell-based
OVCAR-8 = assay: Growth inhibition of human OVCAR8 cells; format: functional
SF-295 = assay: Growth inhibition of human SF295 cells; format: functional
A549 = assay: Growth inhibition of human A549 cells; format: functional
786-0 = assay: Growth inhibition of human 786-0 cells; format: functional
KM12 = assay: Growth inhibition of human KM12 cells; format: functional
[4] = Growth inhibition of human Hs 578T cells; format: functional
A-375 [5] = assay: Inhibition of human A375 cells colony formation at 100 uM after 7 days by colony-formation assay; format: functional, cell-based
A-375 [6] = assay: Antitumor activity against human A375 cells xenografted in athymic nude mouse assessed as tumor growth inhibition at 10 mg/kg, ip once daily administered 7 days after inoculation for 22 days; format: functional; design: scale not given: the % may be the effect or the level left; settings: route intraperitoneal
Procedure, shortened: (§1)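 Male athymic nude mice, 4–5 weeks old, received 2.5 × 10^6 A375 cells (FBS-free DMEM mixed 1:1 with Matrigel) subcutaneously in the right dorsal flank. At about 150 mm3 (~day 7), mice were grouped by tumor size (n = 8). Drug in 80% Tween 80/20% Captex 200 was injected daily, with vehicle controls i.p. Calipers twice weekly (a×b²×0.5); % reduction at day 22 = 100×[(T–T0)/(C–C0)]. Body weight tracked.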

M14 = assay: Growth inhibition of human M14 cells; format: functional
SF-268 = assay: Growth inhibition of human SF268 cells; format: functional
A-375 [7] = assay: Inhibition of human A375 cells colony formation at 20 uM after 7 days by colony-formation assay; format: functional; settings: A-375, 168 h
LNCaP = assay: Cell cycle arrest in human LNCAP cells by assessed as increase in accumulation at subG1 phase […] by flow cytometry; format: functional, cell-based
A-375 [8] = assay: Antitumor activity against human A375 cells xenografted in athymic nude mouse assessed as tumor growth inhibition at 5 mg/kg, ip once daily administered 7 days after inoculation for 22 days; format: functional; design: scale not given: the % may be the effect or the level left; settings: route intraperitoneal; procedure, shortened: as §1
MCF7 = assay: Growth inhibition of human MCF7 cells; format: functional
HL-60(TB) = assay: Growth inhibition of human HL-60(TB) cells; format: functional
OVCAR-5 = assay: Growth inhibition of human OVCAR5 cells; format: functional
Mus musculus = assay: Toxicity in ip dosed athymic nude mouse assessed as body weight loss; format: organism-based; settings: in vivo
Procedure, shortened: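 Male athymic nude mice (4–5 weeks) given subcutaneous A375 cells in Matrigel (1:1). At about 150 mm3, near day 7, split into groups of n = 8. Dosed at 5 or 10 mg/kg in 80% Tween 80/20% Captex 200, injected once daily for 22 days. Vehicle (intraperitoneal) and DTIC 60 mg/kg controls. Body weight and activity monitored throughout.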

SN12C = assay: Growth inhibition of human SN12C cells; format: functional
K562 = assay: Growth inhibition of human K562 cells; format: functional
[9] = Growth inhibition of human […] cells; format: functional
[10] = read-out: LC50 (the source's name)

CCCCCCCCCCCCCCCCNC(=O)[C@@H]1CSC(c2ccc(NC(C)=O)cc2)N1 (mixture of isomers)
Activity (A-375 [1]): Dose-dependent effect
GI50 (HCT-116): 180 nM
TGI (HCT-116): 330 nM
CC50 (HCT-116; [10]): 600 nM
GI50 (Malme-3M): 320 nM
TGI (Malme-3M): 1110 nM
CC50 (Malme-3M; [10]): 3950 nM
GI50 (MDA-MB-231): 180 nM
TGI (MDA-MB-231): 320 nM
CC50 (MDA-MB-231; [10]): 590 nM
GI50 (SK-MEL-2): 250 nM
TGI (SK-MEL-2): 540 nM
CC50 (SK-MEL-2; [10]): 1750 nM
GI50 (MDA-MB-468): 220 nM
TGI (MDA-MB-468): 510 nM
CC50 (MDA-MB-468; [10]): 1540 nM
IC50 [2]: 16000 nM
Activity (A-375 [3]): Active
GI50 (OVCAR-8): 280 nM
TGI (OVCAR-8): 730 nM
CC50 (OVCAR-8; [10]): > 100000 nM
GI50 (SF-295): 280 nM
TGI (SF-295): 1060 nM
CC50 (SF-295; [10]): 4090 nM
GI50 (A549): 360 nM
TGI (A549): 1350 nM
CC50 (A549; [10]): 5280 nM
GI50 (786-0): 220 nM
TGI (786-0): 420 nM
CC50 (786-0; [10]): 770 nM
GI50 (KM12): 180 nM
TGI (KM12): 330 nM
CC50 (KM12; [10]): 580 nM
GI50 [4]: 180 nM
TGI [4]: 380 nM
CC50 [4, 10]: 780 nM
Activity (A-375 [5]): Active
Activity (A-375 [6]): 62%
GI50 (M14): 170 nM
TGI (M14): 330 nM
CC50 (M14; [10]): 620 nM
GI50 (SF-268): 160 nM
TGI (SF-268): 310 nM
CC50 (SF-268; [10]): 600 nM
inhibition at 20 µM (A-375 [7]): 75%
Activity (LNCaP): Dose-dependent effect
Activity (A-375 [8]): 25%
GI50 (MCF7): 190 nM
TGI (MCF7): 380 nM
CC50 (MCF7; [10]): 800 nM
GI50 (HL-60(TB)): 170 nM
TGI (HL-60(TB)): 370 nM
CC50 (HL-60(TB); [10]): 790 nM
GI50 (OVCAR-5): 200 nM
TGI (OVCAR-5): 370 nM
CC50 (OVCAR-5; [10]): 670 nM
Activity (Mus musculus): Non-toxic
GI50 (SN12C): 350 nM
TGI (SN12C): 510 nM
CC50 (SN12C; [10]): 740 nM
GI50 (K562): 210 nM
TGI (K562): 430 nM
CC50 (K562; [10]): 900 nM
GI50 [9]: 220 nM
TGI [9]: 560 nM
CC50 [9, 10]: > 100000 nM

— ChEMBL document CHEMBL1159121, “Synthesis, in vitro structure-activity relationship, and in vivo studies of 2-arylthiazolidine-4-carboxylic acid amides as anticancer agents” (Bioorg Med Chem, 2010)
